Reference: ChEMBL document CHEMBL5058577, “EUbOPEN Chemogenomics Library 2 (Multiplex)” (2022)

Tested on: U2OS
Assay: Multiplex assay against U2OS
Assay type: toxicity, cell-based
Conditions: human
Procedure, shortened: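 Per cents of healthy-nucleus cells form the tubulin, mitochondrial-mass and membrane-permeability phenotype values. Live cells were stained at seeding with Hoechst33342, BioTracker Green Microtubule Cytoskeleton Dye, MitoTracker Red and Annexin V Alexa Fluor 680. After compound addition they were imaged on a CQ1 microscope at 37°C and 5% CO2, and CellPathfinder machine-learning gating split them into Hoechst high-intensity objects or normal cells, normal cells into healthy, pyknosed or fragmented nuclei, and pyknosed cells into mitotic or apoptotic.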

[1] = 12 h, 1 µM, compound concentration 1 uM, replicate 1
[2] = 12 h, 1 µM, compound concentration 1 uM, replicate 2
[3] = 12 h, 10 µM, compound concentration 10 uM, replicate 1
[4] = 12 h, 10 µM, compound concentration 10 uM, replicate 2
[5] = 24 h, 1 µM, compound concentration 1 uM, replicate 1
[6] = 24 h, 1 µM, compound concentration 1 uM, replicate 2
[7] = 24 h, 10 µM, compound concentration 10 uM, replicate 1
[8] = 24 h, 10 µM, compound concentration 10 uM, replicate 2
[9] = 48 h, 1 µM, compound concentration 1 uM, replicate 1
[10] = 48 h, 1 µM, compound concentration 1 uM, replicate 2
[11] = 48 h, 10 µM, compound concentration 10 uM, replicate 1
[12] = 48 h, 10 µM, compound concentration 10 uM, replicate 2

## COc1c(Nc2ccc(S(C)(=O)=O)nc2C)ncnc1OC1CCN(C(=O)OC(C)C)CC1 [ADP-597]
[1]
  Population Apoptotic (%): 82%
  Population Fragmented Nuclei (%): 23%
  Population Healthy Nuclei (%): 68%
  Population Hoechst High Intensity Objects (%): 2%
  Population Membrane Permeable-Phenotype (%): 7%
  Population Mitochondria Different-Phenotype (%): 1%
  Population Mitotic Cells (%): 17%
  Population Normal (%): 97%
  Population Pyknosed Nuclei (%): 8%
  Population Tubulin-Different-Phenotype (%): 5%
  Total Cell Count: 208
[2]
  Population Apoptotic (%): 75%
  Population Fragmented Nuclei (%): 13%
  Population Healthy Nuclei (%): 78%
  Population Hoechst High Intensity Objects (%): 3%
  Population Membrane Permeable-Phenotype (%): 11%
  Population Mitotic Cells (%): 25%
  Population Normal (%): 96%
  Population Tubulin-Different-Phenotype (%): 2%
  Total Cell Count: 95
[3]
  Population Apoptotic (%): 93%
  Population Fragmented Nuclei (%): 27%
  Population Healthy Nuclei (%): 60%
  Population Hoechst High Intensity Objects (%): 8%
  Population Membrane Permeable-Phenotype (%): 7%
  Population Mitochondria Different-Phenotype (%): 2%
  Population Mitotic Cells (%): 6%
  Population Normal (%): 91%
  Population Pyknosed Nuclei (%): 11%
  Population Tubulin-Different-Phenotype (%): 4%
  Total Cell Count: 266
[4]
  Population Apoptotic (%): 85%
  Population Fragmented Nuclei (%): 10%
  Population Healthy Nuclei (%): 77%
  Population Hoechst High Intensity Objects (%): 4%
  Population Mitochondria Different-Phenotype (%): 3%
  Population Mitotic Cells (%): 14%
  Population Normal (%): 95%
  Population Tubulin-Different-Phenotype (%): 1%
  Total Cell Count: 128
[5]
  Population Apoptotic (%): 88%
  Population Fragmented Nuclei (%): 24%
  Population Healthy Nuclei (%): 67%
  Population Hoechst High Intensity Objects (%): 3%
  Population Membrane Permeable-Phenotype (%): 7%
  Population Mitochondria Different-Phenotype (%): 3%
  Population Mitotic Cells (%): 11%
  Population Normal (%): 96%
  Population Pyknosed Nuclei (%): 7%
  Population Tubulin-Different-Phenotype (%): 3%
  Total Cell Count: 239
[6]
  Population Apoptotic (%): 80%
  Population Fragmented Nuclei (%): 12%
  Population Healthy Nuclei (%): 79%
  Population Membrane Permeable-Phenotype (%): 8%
  Population Mitotic Cells (%): 20%
  Population Pyknosed Nuclei (%): 8%
  Population Tubulin-Different-Phenotype (%): 5%
  Total Cell Count: 129
[7]
  Population Apoptotic (%): 88%
  Population Fragmented Nuclei (%): 30%
  Population Healthy Nuclei (%): 61%
  Population Hoechst High Intensity Objects (%): 6%
  Population Membrane Permeable-Phenotype (%): 8%
  Population Mitochondria Different-Phenotype (%): 2%
  Population Mitotic Cells (%): 12%
  Population Normal (%): 93%
  Population Pyknosed Nuclei (%): 8%
  Population Tubulin-Different-Phenotype (%): 4%
  Total Cell Count: 305
[8]
  Population Apoptotic (%): 83%
  Population Fragmented Nuclei (%): 11%
  Population Healthy Nuclei (%): 80%
  Population Hoechst High Intensity Objects (%): 5%
  Population Membrane Permeable-Phenotype (%): 6%
  Population Mitochondria Different-Phenotype (%): 4%
  Population Mitotic Cells (%): 16%
  Population Normal (%): 94%
  Population Tubulin-Different-Phenotype (%): 1%
  Total Cell Count: 155
[9]
  Population Apoptotic (%): 80%
  Population Fragmented Nuclei (%): 19%
  Population Healthy Nuclei (%): 72%
  Population Hoechst High Intensity Objects (%): 2%
  Population Membrane Permeable-Phenotype (%): 6%
  Population Mitochondria Different-Phenotype (%): 5%
  Population Mitotic Cells (%): 19%
  Population Normal (%): 97%
  Population Pyknosed Nuclei (%): 7%
  Population Tubulin-Different-Phenotype (%): 2%
  Total Cell Count: 339
[10]
  Population Apoptotic (%): 81%
  Population Fragmented Nuclei (%): 20%
  Population Healthy Nuclei (%): 67%
  Population Membrane Permeable-Phenotype (%): 5%
  Population Mitochondria Different-Phenotype (%): 4%
  Population Mitotic Cells (%): 18%
  Population Pyknosed Nuclei (%): 12%
  Total Cell Count: 185
[11]
  Population Apoptotic (%): 79%
  Population Fragmented Nuclei (%): 24%
  Population Healthy Nuclei (%): 62%
  Population Hoechst High Intensity Objects (%): 6%
  Population Membrane Permeable-Phenotype (%): 6%
  Population Mitochondria Different-Phenotype (%): 4%
  Population Mitotic Cells (%): 20%
  Population Normal (%): 93%
  Population Pyknosed Nuclei (%): 13%
  Population Tubulin-Different-Phenotype (%): 2%
  Total Cell Count: 356
[12]
  Population Apoptotic (%): 92%
  Population Fragmented Nuclei (%): 10%
  Population Healthy Nuclei (%): 77%
  Population Hoechst High Intensity Objects (%): 3%
  Population Membrane Permeable-Phenotype (%): 4%
  Population Mitochondria Different-Phenotype (%): 0%
  Population Mitotic Cells (%): 8%
  Population Normal (%): 96%
  Population Pyknosed Nuclei (%): 11%
  Total Cell Count: 223

## COc1cc(Nc2ncc3c(n2)-c2ccc(Cl)cc2C(c2c(F)cccc2OC)=NC3)ccc1C(=O)O [ALISERTIB]
[1]
  Population Apoptotic (%): 63%
  Population Fragmented Nuclei (%): 23%
  Population Healthy Nuclei (%): 65%
  Population Hoechst High Intensity Objects (%): 1%
  Population Membrane Permeable-Phenotype (%): 4%
  Population Mitochondria Different-Phenotype (%): 3%
  Population Mitotic Cells (%): 36%
  Population Normal (%): 98%
  Population Pyknosed Nuclei (%): 10%
  Population Tubulin-Different-Phenotype (%): 3%
[2]
  Population Apoptotic (%): 71%
  Population Fragmented Nuclei (%): 35%
  Population Healthy Nuclei (%): 55%
  Population Hoechst High Intensity Objects (%): 4%
  Population Membrane Permeable-Phenotype (%): 8%
  Population Mitochondria Different-Phenotype (%): 4%
  Population Mitotic Cells (%): 28%
  Population Normal (%): 95%
  Population Pyknosed Nuclei (%): 8%
  Population Tubulin-Different-Phenotype (%): 11%
[3]
  Population Apoptotic (%): 79%
  Population Fragmented Nuclei (%): 31%
  Population Healthy Nuclei (%): 57%
  Population Hoechst High Intensity Objects (%): 3%
  Population Membrane Permeable-Phenotype (%): 11%
  Population Mitochondria Different-Phenotype (%): 5%
  Population Mitotic Cells (%): 20%
  Population Normal (%): 96%
  Population Pyknosed Nuclei (%): 11%
  Population Tubulin-Different-Phenotype (%): 4%
[4]
  Population Apoptotic (%): 71%
  Population Fragmented Nuclei (%): 12%
  Population Healthy Nuclei (%): 82%
  Population Hoechst High Intensity Objects (%): 2%
  Population Membrane Permeable-Phenotype (%): 5%
  Population Mitochondria Different-Phenotype (%): 1%
  Population Mitotic Cells (%): 28%
  Population Normal (%): 97%
  Population Pyknosed Nuclei (%): 5%
  Population Tubulin-Different-Phenotype (%): 0%
[5]
  Population Apoptotic (%): 78%
  Population Fragmented Nuclei (%): 26%
  Population Healthy Nuclei (%): 64%
  Population Hoechst High Intensity Objects (%): 1%
  Population Membrane Permeable-Phenotype (%): 9%
  Population Mitochondria Different-Phenotype (%): 4%
  Population Mitotic Cells (%): 21%
  Population Normal (%): 98%
  Population Pyknosed Nuclei (%): 8%
  Population Tubulin-Different-Phenotype (%): 5%
[6]
  Population Apoptotic (%): 75%
  Population Fragmented Nuclei (%): 20%
  Population Healthy Nuclei (%): 63%
  Population Hoechst High Intensity Objects (%): 2%
  Population Membrane Permeable-Phenotype (%): 6%
  Population Mitochondria Different-Phenotype (%): 2%
  Population Mitotic Cells (%): 25%
  Population Normal (%): 97%
  Population Pyknosed Nuclei (%): 15%
  Population Tubulin-Different-Phenotype (%): 2%
[7]
  Population Apoptotic (%): 84%
  Population Fragmented Nuclei (%): 30%
  Population Healthy Nuclei (%): 55%
  Population Hoechst High Intensity Objects (%): 4%
  Population Membrane Permeable-Phenotype (%): 13%
  Population Mitochondria Different-Phenotype (%): 5%
  Population Mitotic Cells (%): 15%
  Population Normal (%): 95%
  Population Pyknosed Nuclei (%): 13%
  Population Tubulin-Different-Phenotype (%): 4%
[8]
  Population Apoptotic (%): 90%
  Population Fragmented Nuclei (%): 12%
  Population Healthy Nuclei (%): 77%
  Population Membrane Permeable-Phenotype (%): 9%
  Population Mitochondria Different-Phenotype (%): 4%
  Population Mitotic Cells (%): 9%
  Population Pyknosed Nuclei (%): 9%
  Population Tubulin-Different-Phenotype (%): 5%
[9]
  Population Apoptotic (%): 85%
  Population Fragmented Nuclei (%): 28%
  Population Healthy Nuclei (%): 59%
  Population Hoechst High Intensity Objects (%): 3%
  Population Membrane Permeable-Phenotype (%): 6%
  Population Mitochondria Different-Phenotype (%): 5%
  Population Mitotic Cells (%): 14%
  Population Normal (%): 96%
  Population Pyknosed Nuclei (%): 12%
  Population Tubulin-Different-Phenotype (%): 3%
[10]
  Population Apoptotic (%): 78%
  Population Fragmented Nuclei (%): 29%
  Population Healthy Nuclei (%): 53%
  Population Membrane Permeable-Phenotype (%): 11%
  Population Mitochondria Different-Phenotype (%): 6%
  Population Mitotic Cells (%): 21%
  Population Pyknosed Nuclei (%): 17%
  Population Tubulin-Different-Phenotype (%): 4%
[11]
  Population Apoptotic (%): 88%
  Population Fragmented Nuclei (%): 34%
  Population Healthy Nuclei (%): 44%
  Population Hoechst High Intensity Objects (%): 9%
  Population Membrane Permeable-Phenotype (%): 16%
  Population Mitochondria Different-Phenotype (%): 9%
  Population Mitotic Cells (%): 11%
  Population Normal (%): 90%
  Population Pyknosed Nuclei (%): 21%
  Population Tubulin-Different-Phenotype (%): 9%
[12]
  Population Fragmented Nuclei (%): 16%
  Population Healthy Nuclei (%): 70%
  Population Hoechst High Intensity Objects (%): 5%
  Population Membrane Permeable-Phenotype (%): 7%
  Population Mitochondria Different-Phenotype (%): 3%
  Population Normal (%): 94%
  Population Pyknosed Nuclei (%): 13%
  Population Tubulin-Different-Phenotype (%): 2%
